Laboratory results as given in ChEMBL document CHEMBL1817593, “C5'-Alkyl Substitution Effects on Digitoxigenin α-l-Glycoside Cancer Cytotoxicity” (ACS Med Chem Lett, 2011).

Experiments:
Assay type in all cases: functional
[1] = test system: NCI-H460; assay: Cytotoxicity against human NCI-H460 cells assessed as cell viability at 10 nM after 48 hrs by MTT assay; conditions: NCI-H460, 48 h, read-out: Activity
In short: (§1)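 Viability of NCI-H460 cells was measured by MTT (mitochondrial enzymatic activity) after 48 h exposure, within a dose series spanning 1 nM–10 μM. N = 9, analysed by two-way ANOVA.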

[2] = test system: SNB-75; assay: Cytotoxicity against human SNB75 cells after 48 hrs by sulforhodamine B assay; conditions: SNB-75, 48 h
[3] = test system: MDA-MB-435; assay: Cytotoxicity against human MDA-MB-435 melanoma cells after 48 hrs by sulforhodamine B assay; conditions: MDA-MB-435, 48 h
[4] = test system: RPMI-8226; assay: Cytotoxicity against human RPMI8226 cells after 48 hrs by sulforhodamine B assay; conditions: RPMI-8226, 48 h
[5] = test system: U-251; assay: Cytotoxicity against human U251 cells after 48 hrs by sulforhodamine B assay; conditions: U-251, 48 h
[6] = test system: NCI-H226; assay: Cytotoxicity against human NCI-H226 cells after 48 hrs by sulforhodamine B assay; conditions: NCI-H226, 48 h
[7] = test system: Malme-3M; assay: Cytotoxicity against human MALME-3M cells after 48 hrs by sulforhodamine B assay
[8] = test system: NCI-H23; assay: Cytotoxicity against human NCI-H23 cells after 48 hrs by sulforhodamine B assay; conditions: NCI-H23, 48 h
[9] = test system: MOLT-4; assay: Cytotoxicity against human MOLT4 cells after 48 hrs by sulforhodamine B assay; conditions: MOLT-4, 48 h
[10] = test system: OVCAR-3; assay: Cytotoxicity against human OVCAR3 cells after 48 hrs by sulforhodamine B assay; conditions: OVCAR-3, 48 h
[11] = test system: T47D; assay: Cytotoxicity against human T47D cells after 48 hrs by sulforhodamine B assay
[12] = test system: HCT-15; assay: Cytotoxicity against human HCT15 cells after 48 hrs by sulforhodamine B assay; conditions: HCT-15, 48 h
[13] = test system: COLO 205; assay: Cytotoxicity against human COLO205 cells after 48 hrs by sulforhodamine B assay; conditions: COLO 205, 48 h
[14] = test system: MDA-MB-231; assay: Cytotoxicity against human MDA-MB-231 cells after 48 hrs by sulforhodamine B assay; conditions: MDA-MB-231, 48 h
[15] = test system: NCI-H460; assay: Cytotoxicity against human NCI-H460 cells assessed as cell viability after 48 hrs by MTT assay; conditions: NCI-H460, 48 h
In short: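 NCI-H460 cells were exposed to drug for 48 h, and viability was read by MTT as mitochondrial enzymatic activity. GI50 was derived from dose-response curves (1 nM–10 μM). Values are from three independent experiments with duplicate determinations, given with standard error of the mean.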

[16] = test system: HCC 2998; assay: Cytotoxicity against human HCC2998 cells after 48 hrs by sulforhodamine B assay; conditions: HCC 2998, 48 h
[17] = test system: TK-10; assay: Cytotoxicity against human TK10 cells after 48 hrs by sulforhodamine B assay; conditions: TK-10, 48 h
[18] = test system: CAKI-1; assay: Cytotoxicity against human Caki1 cells after 48 hrs by sulforhodamine B assay; conditions: CAKI-1, 48 h
[19] = test system: NCI-H460; assay: Cytotoxicity against human NCI-H460 cells assessed as cell death in serum free medium at 75 nM after 12 hrs by Hoechst 33342/propidium iodide staining based fluorescence microscopy
In short: (§2)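 NCI-H460 human lung cancer cells exposed 12 h to 10 nM–10 μM drug, including a 50 nM single-concentration test. Nuclei were stained with Hoechst 33342 and necrotic cells with propidium iodide. Apoptotic cells were scored by condensed or fragmented blue nuclei and necrotic cells by red PI staining. Total cell death (apoptosis plus necrosis) was recorded; N = 6.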

[20] = test system: OVCAR-8; assay: Cytotoxicity against human OVCAR8 cells after 48 hrs by sulforhodamine B assay; conditions: OVCAR-8, 48 h
[21] = test system: NCI-H460; assay: Cytotoxicity against human NCI-H460 cells assessed as cell death in serum free medium at 25 nM after 12 hrs by Hoechst 33342/propidium iodide staining based fluorescence microscopy; in short: as §2
[22] = test system: SF-268; assay: Cytotoxicity against human SF268 cells after 48 hrs by sulforhodamine B assay; conditions: SF-268, 48 h
[23] = test system: HOP-92; assay: Cytotoxicity against human HOP92 cells after 48 hrs by sulforhodamine B assay; conditions: HOP-92, 48 h
[24] = test system: NCI-H322M; assay: Cytotoxicity against human NCI-H322M cells after 48 hrs by sulforhodamine B assay
[25] = test system: BT-549; assay: Cytotoxicity against human BT549 cells after 48 hrs by sulforhodamine B assay; conditions: BT-549, 48 h
[26] = test system: SN12C; assay: Cytotoxicity against human SN12C cells after 48 hrs by sulforhodamine B assay
[27] = test system: NCI-H460; assay: Cytotoxicity against human NCI-H460 cells assessed as cell death in serum free medium at 10000 nM after 12 hrs by Hoechst 33342/propidium iodide staining based fluorescence microscopy; in short: as §2
[28] = test system: Hs-578T; assay: Cytotoxicity against human Hs578T cells after 48 hrs by sulforhodamine B assay
[29] = test system: M14; assay: Cytotoxicity against human M14 cells after 48 hrs by sulforhodamine B assay; conditions: M14, 48 h
[30] = test system: SK-MEL-28; assay: Cytotoxicity against human SK-MEL-28 cells after 48 hrs by sulforhodamine B assay; conditions: SK-MEL-28, 48 h
[31] = test system: NCI-H460; assay: Cytotoxicity against human NCI-H460 cells after 48 hrs by sulforhodamine B assay; conditions: NCI-H460, 48 h
[32] = test system: DU-145; assay: Cytotoxicity against human DU145 cells after 48 hrs by sulforhodamine B assay; conditions: DU-145, 48 h
[33] = test system: K562; assay: Cytotoxicity against human K562 cells after 48 hrs by sulforhodamine B assay; conditions: K562, 48 h
[34] = test system: NCI/ADR-RES; assay: Cytotoxicity against human NCI/ADR-RES cells after 48 hrs by sulforhodamine B assay
[35] = test system: SK-MEL-2; assay: Cytotoxicity against human SK-MEL-2 cells after 48 hrs by sulforhodamine B assay; conditions: SK-MEL-2, 48 h
[36] = test system: 786-0; assay: Cytotoxicity against human 786-0 cells after 48 hrs by sulforhodamine B assay; conditions: 786-0, 48 h
[37] = test system: HCT-116; assay: Cytotoxicity against human HCT116 cells after 48 hrs by sulforhodamine B assay; conditions: HCT-116, 48 h
[38] = test system: CCRF-CEM; assay: Cytotoxicity against human CCRF-CEM cells after 48 hrs by sulforhodamine B assay
[39] = test system: NCI-H460; assay: Cytotoxicity against human NCI-H460 cells assessed as cell viability at 25 nM after 48 hrs by MTT assay; conditions: NCI-H460, 48 h, read-out: Activity; in short: as §1
[40] = test system: NCI-H460; assay: Cytotoxicity against human NCI-H460 cells assessed as cell viability at 1 nM after 48 hrs by MTT assay; conditions: NCI-H460, 48 h, read-out: Activity; in short: as §1
[41] = test system: EKVX; assay: Cytotoxicity against human EKVX cells after 48 hrs by sulforhodamine B assay
[42] = test system: SF-295; assay: Cytotoxicity against human SF295 cells after 48 hrs by sulforhodamine B assay; conditions: SF-295, 48 h

## CC(C)[C@@H]1O[C@@H](O[C@H]2CC[C@@]3(C)[C@H](CC[C@@H]4[C@@H]3CC[C@]3(C)[C@@H](C5=CC(=O)OC5)CC[C@]43O)C2)CC[C@H]1O
[1]
  viability at 0.01 µM: 50.7%
[2]
  GI50: 92.6 nM
[3]
  GI50: 82.8 nM
[4]
  GI50: 78.4 nM
[5]
  GI50: 82.9 nM
[6]
  GI50: 119 nM
[7]
  GI50: 63.6 nM
[8]
  GI50: 29.4 nM
[9]
  GI50: 16.9 nM
[10]
  GI50: 26 nM
[11]
  GI50: 95.9 nM
[12]
  GI50: 62.2 nM
[13]
  GI50: 207 nM
[14]
  GI50: 259 nM
[15]
  GI50: 7.66 nM
[16]
  GI50: 243 nM
[17]
  GI50: 53.8 nM
[18]
  GI50: 20.8 nM
[19]
  Activity: 16.05%
[20]
  GI50: 56.2 nM
[21]
  Activity: 12.07%
[22]
  GI50: 26.3 nM
[23]
  GI50: 79.8 nM
[24]
  GI50: 77.4 nM
[25]
  GI50: 20.7 nM
[26]
  GI50: 23.7 nM
[27]
  Activity: 100%
[28]
  GI50: 13.6 nM
[29]
  GI50: 93.4 nM
[30]
  GI50: 252 nM
[31]
  GI50: 21.7 nM
[32]
  GI50: 19.5 nM
[33]
  GI50: 47 nM
[34]
  GI50: 31.5 nM
[35]
  GI50: 170 nM
[36]
  GI50: 26.8 nM
[37]
  GI50: 21.5 nM
[38]
  GI50: 33.1 nM
[39]
  viability at 0.025 µM: 30.1%
[40]
  viability at 0.001 µM: 81.1%
[41]
  GI50: 31.9 nM
[42]
  GI50: 28.6 nM

## CC(C)C[C@@H]1O[C@@H](O[C@H]2CC[C@@]3(C)[C@H](CC[C@@H]4[C@@H]3CC[C@]3(C)[C@@H](C5=CC(=O)OC5)CC[C@]43O)C2)CC[C@H]1O
[1]
  viability at 0.01 µM: 49.2%
[2]
  GI50: 85.3 nM
[3]
  GI50: 35.1 nM
[4]
  GI50: 35.6 nM
[5]
  GI50: 39.7 nM
[6]
  GI50: 95.9 nM
[7]
  GI50: 25.7 nM
[8]
  GI50: 25.7 nM
[9]
  GI50: 13.1 nM
[10]
  GI50: 23.5 nM
[11]
  GI50: 36.2 nM
[12]
  GI50: 40.3 nM
[13]
  GI50: 170 nM
[14]
  GI50: 225 nM
[15]
  GI50: 8.27 nM
[16]
  GI50: 204 nM
[17]
  GI50: 28.6 nM
[18]
  GI50: 24.4 nM
[19]
  Activity: 15%
[20]
  GI50: 29.6 nM
[21]
  Activity: 12.41%
[22]
  GI50: 26.3 nM
[23]
  GI50: 74.2 nM
[24]
  GI50: 42.5 nM
[25]
  GI50: 22.5 nM
[26]
  GI50: 23.7 nM
[27]
  Activity: 100%
[28]
  GI50: 7.5 nM
[29]
  GI50: 67.2 nM
[30]
  GI50: 133 nM
[31]
  GI50: 20.9 nM
[32]
  GI50: 16.6 nM
[33]
  GI50: 26.9 nM
[34]
  GI50: 26.9 nM
[35]
  GI50: 115 nM
[36]
  GI50: 23.3 nM
[37]
  GI50: 26.1 nM
[38]
  GI50: 28.5 nM
[39]
  viability at 0.025 µM: 36.6%
[40]
  viability at 0.001 µM: 81.8%
[41]
  GI50: 31.7 nM
[42]
  GI50: 24.9 nM
